Screening results: PubChem BioAssay, Broad Institute
Env fusion inh: inhibitors of HIV-1 Env-driven cell-cell fusion, primary screen, HeLa-JRFL effector, CEM21 target cells, luciferase; inhibition, % at 12.3 µM; hit rate 1.1% among 360,000; AID 651610, 2012;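 active = mean replicate inhibition score of at least 50 and every replicate individually at or above 50; inconclusive = only one of the two criteria met; inactive = mean below 50 and not all replicates reaching 50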;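 also: 0% = plate neutral controls and 100% = maraviroc near 300 nM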
Ecoli rRNA inh: reduced GFP signal of wild-type E. coli, primary screen, bacterial rRNA inhibitor project, GFP/RFP fluorescence, OD600, single point; E. coli WT GFP vs humanized-ribosome RFP mutants, 24 h; active compounds read low; DMSO median 0, no signal -100; GFP signal change (wild-type ribosome), % (test concentration not listed); hit rate 1.6% among 350,000;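 active = significant combined selectivity score with lowered wild-type GFP, culture density cut under 30%, mutant RFP and density less affected; inactive = any of these conditions unmet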
ERAP1 HTS inh: human ERAP1 aminopeptidase inhibitors, primary screen, biochemical, single point, plate reader; Endoplasmic reticulum aminopeptidase 1 (Homo sapiens), Q9NZ08; recombinant ERAP1, Leu-AMC fluorescence, 60 min; inhibition, % at 10.7 µM; hit rate 0.15% among 340,000;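 active = mean replicate inhibition of at least 30%, or all replicates individually reaching that 30% level; inactive = mean below 30% and not every replicate reaching it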;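 also: 0% = neutral control wells and 100% = L-leucinethiol positive control wells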
FGF22 binding: binders of human FGF22 protein, primary screen, FGF22 synaptogenesis inhibitor project, biophysical, thermal shift, single point. hit rate 1.5% among 340,000. Fibroblast growth factor 22 (Homo sapiens), Q9HCT0. recombinant FGF22 thermal shift, SYPRO orange fluorescence; percent of sucrose octasulfate shift, DMSO zero. activity (Tm shift, normalised), % at 9.99 µM. AID 651658, 2012;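 active = mean Tm shift, scaled 0 neutral to 100 positive control, at about 1.3% or above, every replicate too, limit read from the data; inconclusive = no clear call, values can overlap the other calls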
Target sequence (Q9HCT0 whole entry, looked up): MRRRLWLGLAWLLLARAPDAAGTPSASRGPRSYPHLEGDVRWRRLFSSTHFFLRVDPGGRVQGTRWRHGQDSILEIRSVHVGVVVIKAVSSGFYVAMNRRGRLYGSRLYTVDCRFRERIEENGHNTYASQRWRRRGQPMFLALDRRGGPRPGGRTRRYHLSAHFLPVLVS
Cneo AK release: Cryptococcus neoformans cell lysis inducers, primary screen, AK release luminescence, single concentration | hit rate 0.2% among 360,000 | C. neoformans lysis, adenylate kinase release luminescence, 4 h; normalised: neutral wells 0, clomiphene wells 100 | AID 651654, 2012 | lysis activity, % at 15 µM;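 active = mean lysis activity across replicates of at least 80%, whatever share of replicates individually reach that level; inactive = mean lysis activity below 80%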
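Assay system: C. neoformans cells. Amount: yeast cell density of 5 × 10^6 cells/mL. Technique: AK luminescence. Buffer or medium: YPD. Times: static 4 h at 37 °C with compound, 1 h detection. Dosing: single-point compound dose. Read-out: lysis from increased AK signal.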
PGC1a acetyl inh: inhibitors of PGC1a acetylation signal, primary screen, cell-based, U2OS, AlphaScreen, inhibitor mode. AlphaScreen anti-acetyl-lysine; with virally co-expressed GCN5 acetyltransferase. inhibition, % at 15.6 µM. hit rate 0.17% among 350,000. AID 651687, 2012;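 active = every replicate shows inhibition of at least 40%; inconclusive = mean inhibition at least 40% but some replicate below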;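 also: 0% = neutral control wells and 100% = positive control wells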
Starred values were filed as active, the others as inactive; ? = inconclusive; / = not tested or not shown; ! = not confirmed by another sample; [ ] = dose if it differs, or a comment. Most compounds without a hit are left out; they make up all but 3.5% or so of the library.

SMILES | Env fusion inh | Ecoli rRNA inh | ERAP1 HTS inh | FGF22 binding | Cneo AK release | PGC1a acetyl inh
O=C(Nc1cccc(Cl)c1)N1C[C@@H]2[C@H](c3ccccc31)[C@@H](CO)N2C(=O)c1cccnc1 | / | -50.6* | -4.0 | / | -3.3 | -6.7
O=C(/C=C/c1ccccc1[N+](=O)[O-])N1CCCCC1 | 5.3 | 0.8 | -3.9 | 43.1* | / | /
COc1cc(NC(=O)CN(C)S(=O)(=O)c2ccc(C)cc2)cc(OC)c1 | -20.0 | / | / | / | 1.0 | -22.0
Cc1cccc(OCCn2c(=S)[nH]c3ccccc32)c1 | / | / | / | / | 26.7 | /
CN1CCN(C(=O)CCC(=O)O)CC1 | 4.7 | 10.4 | -1.4 | -0.4 | 0.9 | -3.3
O=C1c2c(O)ccc(O)c2C(=O)c2c(NCCNCCO)ccc(NCCNCCO)c21 | 58.0* | / | 39.3*! | -1.1 | -0.8 | 8.5
COc1ccccc1CC(=O)NC(=O)c1ccccc1O | 11.5 | 5.5 | -5.4 | 0.1 | 0.6 | 2.7
O=C(CNC(=S)N(Cc1ccccc1F)C1CCCCC1)NCC1CCCO1 (stereo unspecified) | ? | -31.7* | 2.9 | -0.2 | / | 9.0
CC(C)(C)c1ccc(CCC2OCC(C[N+]3(C)CCOCC3)O2)cc1 (stereo unspecified) | 15.1 | 4.1 | 104.3* | -0.2 | -0.2 | 73.3*
CC(=O)Nc1c(Br)cc2c(c1Br)C(=O)c1ccccc1-2 | 8.9 | -3.3 | -2.8 | -0.2 | / | -5.8
Nc1nc2c(s1)CCCCCCCCCC2 | -1.1 | -50.4* | 6.5 | -0.2 | 2.6 | -6.0
CC1CCCN(C(=O)CSc2nc3ccccc3o2)C1 (stereo unspecified) | -3.2 | / | / | / | -1.4 | 11.4
Cc1ccc(C(=O)NCC(=O)OCC(=O)NCC(F)(F)F)cc1 | -7.1 | 11.8 | -2.6 | 44.1* | / | /
Cc1nc(SCC(=O)NCCc2ccccc2)n[nH]1 | / | / | / | / | 1.0 | 5.7
Fc1ccc(Br)cc1C1C=C(c2ccc(Br)cc2)Nc2ncnn21 (stereo unspecified) | -132.6 | -30.0* | -4.1 | / | -1.1 | 1.8
C[C@H](CO)N1C[C@H](C)[C@H](CN(C)S(=O)(=O)c2cccs2)Oc2ccc(NC(=O)Nc3cccc4ccccc34)cc2CC1=O | 75.3*[16.7 µM] | 2.7 | / | -0.5 | -0.6 | -12.3
O=C(CCl)N=c1sccn1Cc1ccc(Cl)cc1Cl | 83.8* | -24.1 | -1.4 | 44.0* | / | 65.8*
Cc1ccc2[nH]c(C(=O)O)c(-c3ccccc3)c2c1 | / | / | / | / | 0.1 | -3.2
CCNC(=O)C[C@@H]1CC[C@H](NC(=O)NC2CCCCC2)[C@@H](CO)O1 | 8.0[16.7 µM] | 1.5 | 0.7 | -0.2 | 1.4 | -3.1
Cc1onc(-c2c(F)cccc2Cl)c1-c1nnc(-c2ccc(C(F)(F)F)cc2)o1 | 19.2 | 13.1 | 6.6 | 0.0 | -1.0 | 5.6
Cc1nc(N)c(CC(Br)CBr)c(Cl)n1 (stereo unspecified) | 27.4 | -38.4* | -1.9 | -0.1 | / | 18.8
CCCS(=O)(=O)c1c(S(=O)(=O)CCC)c2c(C)cccn2c1C(=O)N/N=C/c1cc(O)cc(O)c1 | -5.6 | -20.9* | -1.4 | -0.5 | -0.5 | 11.9
COc1cc(C2c3sc(=O)[nH]c3SC3C4CCC(C4)C23)ccc1O (stereo unspecified) | / | -31.9* | 3.3 | 0.2 | 1.4 | 4.9
Cc1cccc(NC(=O)Nc2ccc(Oc3c(F)c(F)c(F)c(F)c3F)cc2)c1 | / | 15.1 | -2.9 | 0.2 | -3.3 | -5.7
O=C(CCNC(=O)c1ccc(Br)cc1)NNC(=O)COc1ccccc1F | 73.5* | -0.1 | 2.1 | 0.0 | / | /
SMILES | Env fusion inh | Ecoli rRNA inh | ERAP1 HTS inh | FGF22 binding | Cneo AK release | PGC1a acetyl inh
CN=c1scc(-c2ccc(F)cc2)n1/N=C/c1ccc(O)c(O)c1 | -49.4 | -41.4* | 12.1 | 0.2 | / | -2.9
Cc1cc(N2CCN(C(=O)OC(C)(C)C)C[C@H]2C)ccc1N1CCS(=O)(=O)CC1 | 61.6* | 8.8 | -3.0 | -0.5 | / | /
CCOc1ccc(N2CC(C(=O)NCCc3c[nH]c4ccc(OC)cc34)CC2=O)cc1 (stereo unspecified) | -11.4 | 1.3 | 1.1 | -0.1 | -0.5 | /
Cc1nn(-c2ccccc2)c(Cl)c1/C=C1\SC(=S)N(CCCCCC(=O)O)C1=O | -8.4 | -31.5* | -10.8 | -0.2 | / | 2.0
COc1ccc(C2c3c(-c4ccccc4O)n[nH]c3C(=O)N2CCc2ccc(OC)c(OC)c2)cc1 (stereo unspecified) | 91.4* | / | / | / | 4.1 | -63.2
CCOc1ccccc1N1CCN(C(=O)c2ccncc2)CC1 | -29.9 | / | / | / | / | -5.9
Cc1ccc2c(c1)C1CN(C)CCC1N2S(=O)(=O)c1cccc(C(F)(F)F)c1 (stereo unspecified) | / | -1.0 | 1.4 | 0.1 | 3.5 | /
S=c1[nH]c(-c2ccccc2)cn1/N=C/c1ccc(Br)cc1 | -13.8 | -11.0 | -1.0 | 43.1* | / | 3.1
O=C(NCCc1ccc(Cl)cc1)c1ccc2[nH]c(=O)c(=O)[nH]c2c1 | 2.2 | -24.6* | -0.2 | 0.0 | 1.4 | 5.5
COC(=O)C[C@H]1CC[C@@H]2[C@H](COC[C@H](O)CN2S(=O)(=O)c2ccccc2C)O1 | / | 1.6 | 2.0 | 0.4 | 3.4 | 2.0
Cc1noc(C)c1NC(=O)Nc1cccc2c1O[C@H](CN(C)S(=O)(=O)c1cccs1)[C@H](C)CN([C@@H](C)CO)C2=O | / | 0.5 | -4.2 | 0.2 | -1.5 | 20.9
Cn1ccnc1SCC(=O)Nc1ccc2ccccc2c1 | / | / | / | / | / | -22.6
Cc1nc2cc(NCc3ccc(Cl)cc3)ccc2n1C | -32.8 | 1.4 | 3.6 | -0.7 | -5.2 | -2.7
C[C@H](CO)N1C[C@H](C)[C@@H](CN(C)C(=O)Nc2ccccc2)Oc2ncc(C3=CCCCC3)cc2C1=O | -18.2[16.7 µM] | -0.2 | -3.3 | 0.1 | / | 1.7
